Experiments:
Cricetinae gen. sp. [1] = assay: Cultures with marked degree of squamous metaplasia at a concentration of 10e-10 M; type: functional, Cricetulus griseus
Summary of the method: (§1)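 Tracheas from 29-31-day-old hamsters fed a vitamin A free diet; cultured in serum-free CMRL 1066 (insulin 1.0 μg/mL, hydrocortisone hemisuccinate 0.1 μg/mL, glutamine 2 mM, Garamycin 50 μg/mL), 50% O2/45% N2/5% CO2, rocked, 36 °C. Retinoid-free 3 days, then retinoid in DMSO (final 0.1%) for 7 days; medium and gas changed three times. Formalin-fixed day 10; squamous metaplasia graded: mild 2-10%, marked 10-40%, severe >40%.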

Cricetinae gen. sp. [2] = assay: Cultures with marked degree of squamous metaplasia at a concentration of 10e-11 M; type: functional, Cricetulus griseus; summary of the method: as §1
Cricetinae gen. sp. [3] = assay: Cultures with marked degree of squamous metaplasia at a concentration of 10e-8 M; type: functional, Cricetulus griseus; summary of the method: as §1
Cricetinae gen. sp. [4] = assay: Cultures with marked degree of squamous metaplasia at a concentration of 10e-9 M; type: functional, Cricetulus griseus; summary of the method: as §1
Cricetinae gen. sp. [5] = assay: Cultures with mild degree of squamous metaplasia at a concentration of 10e-10 M; type: functional, Cricetulus griseus; summary of the method: as §1
Cricetinae gen. sp. [6] = assay: Cultures with mild degree of squamous metaplasia at a concentration of 10e-11 M; type: functional, Cricetulus griseus; summary of the method: as §1
Cricetinae gen. sp. [7] = assay: Cultures with severe degree of squamous metaplasia at a concentration of 10e-9 M; type: functional, Cricetulus griseus
Summary of the method: (§2)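 Tracheas from 29-31-day-old hamsters kept on a vitamin A free diet, cultured in serum-free CMRL 1066 (insulin 1.0 μg/mL, hydrocortisone hemisuccinate 0.1 μg/mL, glutamine 2 mM, Garamycin 50 μg/mL), 50% O2/45% N2/5% CO2, rocked at 36 °C. Retinoid-free for 3 days, then retinoid in DMSO (0.1% final) for 7 days. Fixed in formalin; squamous metaplasia graded mild 2-10%, marked 10-40%, severe >40%.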

Cricetinae gen. sp. [8] = assay: Cultures with mild degree of squamous metaplasia at a concentration of 10e-8 M; type: functional, Cricetulus griseus; summary of the method: as §1
Cricetinae gen. sp. [9] = assay: Cultures with mild degree of squamous metaplasia at a concentration of 10e-9 M; type: functional, Cricetulus griseus; summary of the method: as §1
Cricetinae gen. sp. [10] = assay: Cultures with minimal degree of squamous metaplasia at a concentration of 10e-10 M; type: functional, Cricetulus griseus; summary of the method: as §1
Cricetinae gen. sp. [11] = assay: Cultures with minimal degree of squamous metaplasia at a concentration of 10e-8 M; type: functional, Cricetulus griseus; summary of the method: as §1
Cricetinae gen. sp. [12] = assay: Cultures with minimal degree of squamous metaplasia at a concentration of 10e-9 M; type: functional, Cricetulus griseus; summary of the method: as §1
Cricetinae gen. sp. [13] = assay: Cultures with no evidence of squamous metaplasia at a concentration of 10e-10 M; type: functional, Cricetulus griseus; summary of the method: as §1
Cricetinae gen. sp. [14] = assay: Cultures with no evidence of squamous metaplasia at a concentration of 10e-11 M; type: functional, Cricetulus griseus; summary of the method: as §1
Cricetinae gen. sp. [15] = assay: Cultures with no evidence of squamous metaplasia at a concentration of 10e-8 M; type: functional, Cricetulus griseus; summary of the method: as §1
Cricetinae gen. sp. [16] = assay: Cultures with no evidence of squamous metaplasia at a concentration of 10e-9 M; type: functional, Cricetulus griseus; summary of the method: as §1
Cricetinae gen. sp. [17] = assay: Cultures with severe degree of squamous metaplasia at a concentration of 10e-10 M; type: functional, Cricetulus griseus; summary of the method: as §2
Cricetinae gen. sp. [18] = assay: Cultures with severe degree of squamous metaplasia at a concentration of 10e-11 M; type: functional, Cricetulus griseus; summary of the method: as §2
Cricetinae gen. sp. [19] = assay: Cultures with severe degree of squamous metaplasia at a concentration of 10e-8 M; type: functional, Cricetulus griseus; summary of the method: as §2
Cricetinae gen. sp. [20] = assay: Reversal of keratinization in vitamin A deficient hamster trachea culture at a concentration of 10e-8 M; type: functional, Cricetulus griseus; settings: read-out: ED50 (the source's name); summary of the method: as §2
Cricetinae gen. sp. [21] = assay: Cultures with minimal degree of squamous metaplasia at a concentration of 10e-11 M; type: functional, Cricetulus griseus; summary of the method: as §1
Cricetinae gen. sp. [22] = assay: Cultures with marked degree of squamous metaplasia at a conc of 10e-10 M; type: functional, Cricetulus griseus; summary of the method: as §1
Cricetinae gen. sp. [23] = assay: Cultures with marked degree of squamous metaplasia at a conc of 10e-8 M; type: functional, Cricetulus griseus; summary of the method: as §1
Cricetinae gen. sp. [24] = assay: Cultures with marked degree of squamous metaplasia at a conc of 10e-9 M; type: functional, Cricetulus griseus; summary of the method: as §1
Cricetinae gen. sp. [25] = assay: Cultures with mild degree of squamous metaplasia at a conc of 10e-10 M; type: functional, Cricetulus griseus; summary of the method: as §1
Cricetinae gen. sp. [26] = assay: Cultures with mild degree of squamous metaplasia at a conc of 10e-11 M; type: functional, Cricetulus griseus; summary of the method: as §1
Cricetinae gen. sp. [27] = assay: Cultures with mild degree of squamous metaplasia at a conc of 10e-8 M; type: functional, Cricetulus griseus; summary of the method: as §1
Cricetinae gen. sp. [28] = assay: Cultures with minimal degree of squamous metaplasia at a conc of 10e-10 M; type: functional, Cricetulus griseus; summary of the method: as §1
Cricetinae gen. sp. [29] = assay: Cultures with minimal degree of squamous metaplasia at a conc of 10e-11 M; type: functional, Cricetulus griseus; summary of the method: as §1
Cricetinae gen. sp. [30] = assay: Cultures with minimal degree of squamous metaplasia at a conc of 10e-8 M; type: functional, Cricetulus griseus; summary of the method: as §1
Cricetinae gen. sp. [31] = assay: Cultures with minimal degree of squamous metaplasia at a conc of 10e-9 M; type: functional, Cricetulus griseus; summary of the method: as §1
Cricetinae gen. sp. [32] = assay: Cultures with no evidence of squamous metaplasia at a conc of 10e-10 M; type: functional, Cricetulus griseus; summary of the method: as §1
Cricetinae gen. sp. [33] = assay: Cultures with no evidence of squamous metaplasia at a conc of 10e-11 M; type: functional, Cricetulus griseus; summary of the method: as §1
Cricetinae gen. sp. [34] = assay: Cultures with no evidence of squamous metaplasia at a conc of 10e-8; type: functional, Cricetulus griseus; summary of the method: as §1
Cricetinae gen. sp. [35] = assay: Cultures with no evidence of squamous metaplasia at a conc of 10e-9 M; type: functional, Cricetulus griseus; summary of the method: as §1
Cricetinae gen. sp. [36] = assay: Cultures with severe degree of squamous metaplasia at a conc of 10e-10 M; type: functional, Cricetulus griseus; summary of the method: as §1
Cricetinae gen. sp. [37] = assay: Cultures with severe degree of squamous metaplasia at a conc of 10e-11 M; type: functional, Cricetulus griseus; summary of the method: as §1
Cricetinae gen. sp. [38] = assay: Cultures with severe degree of squamous metaplasia at a conc of 10e-8 M; type: functional, Cricetulus griseus; summary of the method: as §1
Cricetinae gen. sp. [39] = assay: Cultures with severe degree of squamous metaplasia at a conc of 10e-9 M; type: functional, Cricetulus griseus; summary of the method: as §1
Cricetinae gen. sp. [40] = assay: Reversal of keratinization in vitamin A deficient hamster trachea culture at a conc of 10e-8 M; type: functional, Cricetulus griseus; settings: read-out: ED50 (the source's name); summary of the method: as §2
Cricetinae gen. sp. [41] = assay: Cultures with marked degree of squamous metaplasia at a conc of 10e-11 M; type: functional; summary of the method: as §1
Cricetinae gen. sp. [42] = assay: Cultures with mild degree of squamous metaplasia at a conc of 10e-9 M; type: functional, Cricetulus griseus; summary of the method: as §1

## CC1=C(/C=C/C(C)=C/C=C/C(C)=C/C(=O)NC(Cc2ccccc2)C(=O)O)C(C)(C)CCC1 (configuration not stated)
Cricetinae gen. sp. [1]
  Culture: 14%
Cricetinae gen. sp. [2]
  Culture: 72%
Cricetinae gen. sp. [3]
  Culture: 0%
Cricetinae gen. sp. [4]
  Culture: 43%
Cricetinae gen. sp. [5]
  Culture: 29%
Cricetinae gen. sp. [6]
  Culture: 14%
Cricetinae gen. sp. [7]
  Culture: 0%
Cricetinae gen. sp. [8]
  Culture: 29%
Cricetinae gen. sp. [9]
  Culture: 0%
Cricetinae gen. sp. [10]
  Culture: 0%
Cricetinae gen. sp. [11]
  Culture: 0%
Cricetinae gen. sp. [12]
  Culture: 0%
Cricetinae gen. sp. [13]
  Culture: 43%
Cricetinae gen. sp. [14]
  Culture: 14%
Cricetinae gen. sp. [15]
  Culture: 71%
Cricetinae gen. sp. [16]
  Culture: 57%
Cricetinae gen. sp. [17]
  Culture: 14%
Cricetinae gen. sp. [18]
  Culture: 0%
Cricetinae gen. sp. [19]
  Culture: 0%
Cricetinae gen. sp. [20]
  EC50: 0.5 nM
Cricetinae gen. sp. [21]
  Culture: 0%

## CC1=C(/C=C/C(C)=C/C=C/C(C)=C/C(=O)NC(C)C(=O)O)C(C)(C)CCC1 (configuration not stated)
Cricetinae gen. sp. [22]
  Culture: 58%
Cricetinae gen. sp. [23]
  Culture: 0%
Cricetinae gen. sp. [24]
  Culture: 0%
Cricetinae gen. sp. [25]
  Culture: 14%
Cricetinae gen. sp. [26]
  Culture: 29%
Cricetinae gen. sp. [27]
  Culture: 0%
Cricetinae gen. sp. [28]
  Culture: 0%
Cricetinae gen. sp. [29]
  Culture: 0%
Cricetinae gen. sp. [30]
  Culture: 0%
Cricetinae gen. sp. [31]
  Culture: 0%
Cricetinae gen. sp. [32]
  Culture: 14%
Cricetinae gen. sp. [33]
  Culture: 0%
Cricetinae gen. sp. [34]
  Culture: 100%
Cricetinae gen. sp. [35]
  Culture: 72%
Cricetinae gen. sp. [36]
  Culture: 14%
Cricetinae gen. sp. [37]
  Culture: 14%
Cricetinae gen. sp. [38]
  Culture: 0%
Cricetinae gen. sp. [39]
  Culture: 14%
Cricetinae gen. sp. [40]
  EC50: 0.4 nM
Cricetinae gen. sp. [41]
  Culture: 57%
Cricetinae gen. sp. [42]
  Culture: 14%

— ChEMBL document CHEMBL1123950, “N-(Retinoyl)amino acids. Synthesis and chemopreventive activity in vitro” (1988)
